Test results published in ChEMBL document CHEMBL1926565, “Synthesis, antiproliferative activities and telomerase inhibition evaluation of novel asymmetrical 1,2-disubstituted amidoanthraquinone derivatives” (Eur J Med Chem, 2012).

Tests used:
[1] = Cytotoxicity against human Hs 578T cells assessed as cellular growth at 10 uM; type: functional
Procedure, shortened: (§1)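 Single-dose screen run by the NCI across its 60-human-tumour-cell-line panel; growth recorded for each cell line.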

MDA-MB-435 = test: Cytotoxicity against human MDA-MB-435 cells assessed as cellular growth at 10 uM; type: functional; procedure, shortened: as §1
SNB-19 = test: Cytotoxicity against human SNB19 cells assessed as cellular growth at 10 uM; type: functional
UACC-257 = test: Cytotoxicity against human UACC257 cells assessed as cellular growth at 10 uM; type: functional
M14 = test: Cytotoxicity against human M14 cells assessed as cellular growth at 10 uM; type: functional; procedure, shortened: as §1
SF-539 = test: Cytotoxicity against human SF539 cells assessed as cellular growth at 10 uM; type: functional; procedure, shortened: as §1
HCC 2998 = test: Cytotoxicity against human HCC2998 cells assessed as cellular growth at 10 uM; type: functional; procedure, shortened: as §1
HOP-62 = test: Cytotoxicity against human HOP62 cells assessed as cellular growth at 10 uM; type: functional; procedure, shortened: as §1
SK-MEL-5 = test: Cytotoxicity against human SK-MEL-5 cells assessed as cellular growth at 10 uM; type: functional
SNB-75 = test: Cytotoxicity against human SNB75 cells assessed as cellular growth at 10 uM; type: functional
MDA-MB-231 = test: Cytotoxicity against human MDA-MB-231 cells assessed as cellular growth at 10 uM; type: functional; procedure, shortened: as §1
SW-620 = test: Cytotoxicity against human SW620 cells assessed as cellular growth at 10 uM; type: functional
[2] = molecular target: Telomerase reverse transcriptase (Homo sapiens) (UniProt O14746); test: Residual activity of human TERT in H1299 cells at 100 uM after 24 hrs by SEAP reporter gene assay
Telomerase reverse transcriptase (Homo sapiens), sequence (O14746 whole entry): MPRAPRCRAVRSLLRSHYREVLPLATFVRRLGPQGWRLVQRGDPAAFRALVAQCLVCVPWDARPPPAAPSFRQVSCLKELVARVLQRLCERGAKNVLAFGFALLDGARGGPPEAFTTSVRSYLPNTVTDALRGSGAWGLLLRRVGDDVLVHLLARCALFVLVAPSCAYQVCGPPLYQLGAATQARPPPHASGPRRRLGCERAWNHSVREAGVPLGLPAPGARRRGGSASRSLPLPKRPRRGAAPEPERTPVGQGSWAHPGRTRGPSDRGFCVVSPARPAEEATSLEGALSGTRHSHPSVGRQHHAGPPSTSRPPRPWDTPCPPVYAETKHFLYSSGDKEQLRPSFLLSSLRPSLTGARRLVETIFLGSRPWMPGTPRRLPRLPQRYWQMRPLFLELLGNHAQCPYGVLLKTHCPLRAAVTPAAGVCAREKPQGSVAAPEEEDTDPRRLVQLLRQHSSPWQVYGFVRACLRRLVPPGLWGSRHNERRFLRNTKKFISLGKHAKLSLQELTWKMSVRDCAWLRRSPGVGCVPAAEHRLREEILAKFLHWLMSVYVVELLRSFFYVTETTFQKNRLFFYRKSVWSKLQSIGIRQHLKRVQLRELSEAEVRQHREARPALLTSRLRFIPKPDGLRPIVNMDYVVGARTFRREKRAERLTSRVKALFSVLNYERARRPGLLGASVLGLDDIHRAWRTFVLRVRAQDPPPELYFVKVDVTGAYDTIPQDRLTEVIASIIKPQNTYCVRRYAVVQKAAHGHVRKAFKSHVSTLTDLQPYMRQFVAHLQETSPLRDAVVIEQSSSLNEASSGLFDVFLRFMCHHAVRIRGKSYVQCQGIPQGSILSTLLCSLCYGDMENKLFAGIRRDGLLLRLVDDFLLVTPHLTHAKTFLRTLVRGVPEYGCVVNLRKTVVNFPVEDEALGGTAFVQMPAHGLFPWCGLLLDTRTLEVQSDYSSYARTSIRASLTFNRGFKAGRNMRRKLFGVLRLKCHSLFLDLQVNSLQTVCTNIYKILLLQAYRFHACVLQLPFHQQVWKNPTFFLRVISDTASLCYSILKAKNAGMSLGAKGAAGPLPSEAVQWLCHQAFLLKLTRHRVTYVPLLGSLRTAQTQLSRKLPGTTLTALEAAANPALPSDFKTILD

HCT-15 = test: Cytotoxicity against human HCT15 cells assessed as cellular growth at 10 uM; type: functional; procedure, shortened: as §1
HL-60(TB) = test: Cytotoxicity against human HL-60(TB) cells assessed as cellular growth at 10 uM; type: functional; procedure, shortened: as §1
A549 = test: Cytotoxicity against human A549 cells assessed as cellular growth at 10 uM; type: functional; procedure, shortened: as §1
NCI-H460 = test: Cytotoxicity against human NCI-H460 cells assessed as cellular growth at 10 uM; type: functional; procedure, shortened: as §1
COLO 205 = test: Cytotoxicity against human COLO205 cells assessed as cellular growth at 10 uM; type: functional; procedure, shortened: as §1
NCI-H226 = test: Cytotoxicity against human NCI-H226 cells assessed as cellular growth at 10 uM; type: functional; procedure, shortened: as §1
EKVX = test: Cytotoxicity against human EKVX cells assessed as cellular growth at 10 uM; type: functional; procedure, shortened: as §1
NCI-H322M = test: Cytotoxicity against human NCI-H322M cells assessed as cellular growth at 10 uM; type: functional; procedure, shortened: as §1
RXF 393 = test: Cytotoxicity against human RXF393 cells assessed as cellular growth at 10 uM; type: functional; procedure, shortened: as §1
[3] = Growth of human H1299 cells at 1 uM after 48 hrs by MTT assay; details: NCI-H1299, 48 h
[4] = Growth of human H1299 cells at 100 uM 48 hrs by MTT assay; details: NCI-H1299, 48 h
DU-145 = test: Cytotoxicity against human DU145 cells assessed as cellular growth at 10 uM; type: functional; procedure, shortened: as §1
PC-3 = test: Cytotoxicity against human PC3 cells after 48 hrs by SRB assay; type: functional, cell-based; details: PC-3, 48 h
Procedure, shortened: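 PC-3 cells grown in RPMI1640 with 10% FBS at 37 °C, 5% CO₂. Seeded in medium with 5% FBS; after 24 h, one plate fixed with 10% TCA as T₀. Compound or 0.1% DMSO vehicle added for 48 h, then TCA fixation and 0.4% SRB in 1% acetic acid. Dye solubilized in 10 mM Trizma base, absorbance read at 515 nm. IC50 is the concentration giving 50% reduction of the protein gain in controls.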

KM12 = test: Cytotoxicity against human KM12 cells assessed as cellular growth at 10 uM; type: functional; procedure, shortened: as §1
NCI-H23 = test: Cytotoxicity against human NCI-H23 cells assessed as cellular growth at 10 uM; type: functional; procedure, shortened: as §1
CAKI-1 = test: Cytotoxicity against human Caki1 cells assessed as cellular growth at 10 uM; type: functional; procedure, shortened: as §1
UO-31 = test: Cytotoxicity against human UO31 cells assessed as cellular growth at 10 uM; type: functional
HOP-92 = test: Cytotoxicity against human HOP92 cells assessed as cellular growth at 10 uM; type: functional; procedure, shortened: as §1
OVCAR-8 = test: Cytotoxicity against human OVCAR8 cells assessed as cellular growth at 10 uM; type: functional; procedure, shortened: as §1
UACC-62 = test: Cytotoxicity against human UACC62 cells assessed as cellular growth at 10 uM; type: functional
SK-OV-3 = test: Cytotoxicity against human SKOV3 cells assessed as cellular growth at 10 uM; type: functional
OVCAR-3 = test: Cytotoxicity against human OVCAR3 cells assessed as cellular growth at 10 uM; type: functional; procedure, shortened: as §1
MDA-MB-468 = test: Cytotoxicity against human MDA-MB-468 cells assessed as cellular growth at 10 uM; type: functional; procedure, shortened: as §1
MCF7 = test: Cytotoxicity against human MCF7 cells assessed as cellular growth at 10 uM; type: functional; procedure, shortened: as §1
OVCAR-5 = test: Cytotoxicity against human OVCAR5 cells assessed as cellular growth at 10 uM; type: functional; procedure, shortened: as §1
U-251 = test: Cytotoxicity against human U251 cells assessed as cellular growth at 10 uM; type: functional
NCI/ADR-RES = test: Cytotoxicity against human NCI/ADR-RES cells assessed as cellular growth at 10 uM; type: functional; procedure, shortened: as §1
HCT-116 = test: Cytotoxicity against human HCT116 cells assessed as cellular growth at 10 uM; type: functional; procedure, shortened: as §1
IGROV-1 = test: Cytotoxicity against human IGROV1 cells assessed as cellular growth at 10 uM; type: functional; procedure, shortened: as §1
CCRF-CEM = test: Cytotoxicity against human CCRF-CEM cells assessed as cellular growth at 10 uM; type: functional; procedure, shortened: as §1
ACHN = test: Cytotoxicity against human ACHN cells assessed as cellular growth at 10 uM; type: functional; procedure, shortened: as §1
SF-295 = test: Cytotoxicity against human SF295 cells assessed as cellular growth at 10 uM; type: functional; procedure, shortened: as §1
LOX IMVI = test: Cytotoxicity against human LOXIMVI cells assessed as cellular growth at 10 uM; type: functional; procedure, shortened: as §1
OVCAR-4 = test: Cytotoxicity against human OVCAR4 cells assessed as cellular growth at 10 uM; type: functional; procedure, shortened: as §1
[5] = molecular target: Telomerase reverse transcriptase (Homo sapiens) (UniProt O14746); test: Residual activity of human TERT in H1299 cells at 10 uM after 24 hrs by SEAP reporter gene assay
[6] = Growth of human H1299 cells at 10 uM after 48 hrs by MTT assay; details: NCI-H1299, 48 h
Malme-3M = test: Cytotoxicity against human MALME-3M cells assessed as cellular growth at 10 uM; type: functional; procedure, shortened: as §1
SR = test: Cytotoxicity against human SR cells assessed as cellular growth at 10 uM; type: functional

Compound: Cc1ccc(C(=O)Nc2c(NC(=O)CN3CCCC3)ccc3c2C(=O)c2ccccc2C3=O)cc1
- Activity [1]: 69.39%
- Activity (MDA-MB-435): 79.14%
- Activity (SNB-19): 108.22%
- Activity (UACC-257): 92.83%
- Activity (M14): 88.01%
- Activity (SF-539): 81.29%
- Activity (HCC 2998): 84.6%
- Activity (HOP-62): 113.43%
- Activity (SK-MEL-5): 61.74%
- Activity (SNB-75): 66.03%
- Activity (MDA-MB-231): 73.34%
- Activity (SW-620): 82.29%
- residual activity [2]: 3%
- Activity (HCT-15): 73.22%
- Activity (HL-60(TB)): 96.11%
- Activity (A549): 84.88%
- Activity (NCI-H460): 61.05%
- Activity (COLO 205): 65.6%
- Activity (NCI-H226): 90.22%
- Activity (EKVX): 65.93%
- Activity (NCI-H322M): 82.5%
- Activity (RXF 393): 63.8%
- growth, % of control at 1 µM [3]: 88%
- growth, % of control at 100 µM [4]: 5%
- Activity (DU-145): 91.52%
- IC50 (PC-3): 17.6 µM
- Activity (KM12): 51.05%
- Activity (NCI-H23): 73.29%
- Activity (CAKI-1): 55.64%
- Activity (UO-31): 69.24%
- Activity (HOP-92): 59.33%
- Activity (OVCAR-8): 65.02%
- Activity (UACC-62): 76.82%
- Activity (SK-OV-3): 82.13%
- Activity (OVCAR-3): 77.82%
- Activity (MDA-MB-468): 69.27%
- Activity (MCF7): 70.79%
- Activity (OVCAR-5): 102.31%
- Activity (U-251): 82.17%
- Activity (NCI/ADR-RES): 50.86%
- Activity (HCT-116): 58.46%
- Activity (IGROV-1): 106.07%
- Activity (CCRF-CEM): 39.61%
- Activity (ACHN): 82.23%
- Activity (SF-295): 68.97%
- Activity (LOX IMVI): 80.62%
- Activity (OVCAR-4): 47.06%
- residual activity [5]: 59%
- growth, % of control at 10 µM [6]: 69%
- Activity (Malme-3M): 82.24%

Compound: Cc1ccc(C(=O)Nc2c(NC(=O)CCl)ccc3c2C(=O)c2ccccc2C3=O)cc1
- Activity (MDA-MB-435): 4.82%
- Activity (SNB-19): 88.4%
- Activity (M14): -22.68%
- Activity (SF-539): -31.42%
- Activity (HOP-62): -28.62%
- Activity (SK-MEL-5): -98.72%
- Activity (SNB-75): 6.31%
- Activity (MDA-MB-231): 24.67%
- Activity (SW-620): -43.27%
- residual activity [2]: 0%
- Activity (HCT-15): -50.22%
- Activity (HL-60(TB)): -46.88%
- Activity (A549): -81.71%
- Activity (NCI-H460): 95.65%
- Activity (COLO 205): -53.43%
- Activity (NCI-H226): -25.3%
- Activity (EKVX): 88.22%
- Activity (NCI-H322M): 95.05%
- growth, % of control at 1 µM [3]: 103%
- growth, % of control at 100 µM [4]: 0%
- Activity (DU-145): -97.56%
- IC50 (PC-3): 3.87 µM
- Activity (SR): -19.84%
- Activity (KM12): -19.53%
- Activity (NCI-H23): -85.89%
- Activity (UO-31): 42.91%
- Activity (HOP-92): -68.77%
- Activity (OVCAR-8): 8.72%
- Activity (UACC-62): -67.8%
- Activity (SK-OV-3): 106.24%
- Activity (OVCAR-3): -92.86%
- Activity (MDA-MB-468): -83.42%
- Activity (MCF7): -79.28%
- Activity (OVCAR-5): 109.55%
- Activity (U-251): -44.02%
- Activity (NCI/ADR-RES): 72.17%
- Activity (HCT-116): -54.27%
- Activity (IGROV-1): 51.41%
- Activity (ACHN): 21.92%
- Activity (SF-295): 79.7%
- Activity (LOX IMVI): -57.05%
- Activity (OVCAR-4): 34.52%
- residual activity [5]: 0%
- growth, % of control at 10 µM [6]: 2%
- Activity (Malme-3M): -22.41%
